In publication PMC3024510 (Cancer Immunology, Immunotherapy : CII, 2010):

Tests used:
cancer cells = assay: cold target inhibition assay; assay type: cell-based; details: unlabeled peptide-loaded T2 cells, inhibitor:target ratio 20:1; singlets
Summary of the method: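 51Cr-labeled (1 h) cancer cell line targets, including an HLA-A2− breast cancer line, were co-cultured 4 h with the peptide-specific CTL clone. The clone came from RCC-patient PBLs and was maintained on 120 U/ml IL-2. Unlabeled peptide-loaded T2 cells were added at 20-fold excess over targets. Supernatant 51Cr was gamma-counted.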

T2 cells = assay type: cell-based, human; details: 4 h 51Cr release; singlets
Summary of the method: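 Effector: a clone from RCC-patient PBLs given repeated peptide-loaded autologous DC and PBL stimulations, limiting-dilution cloned, and kept on 120 U/ml IL-2. […] Supernatant 51Cr was gamma-counted.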

HLA-A2 = assay: HLA stabilization assay for peptide binding to HLA class I molecules; set-up: species or system human; details: mean value from two experiments; normalized to HIV (40 μM peptide)
[1] = system: PBLs from cancer patients; assay: IFN-γ ELISPOT assay, cancer patients; assay type: cell-based, human; details: all cancer patients tested (BC, MM, RCC)
Summary of the method: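 Cells were monocyte-depleted, cryopreserved leukapheresis PBLs from end-stage breast cancer, MM and RCC patients. They were stimulated once with 20 µM peptide, given 40 U/ml IL-2 next day, and tested after 7–8 days. The overnight IFN-γ ELISPOT used 3 × 10^5 cells/well in duplicate ± 5 µM peptide, with 10^4 T2 cells per well. Responders: background-subtracted mean spots ±½ SD >25 per 10^5 cells.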

## ILIDWLVQV [CB204]
Cancer cells
  inhibition of cancer cell lysis by cold T2 target cells presenting the peptide: inhibited lysis of cancer cells
T2 cells
  lysis of peptide-loaded T2 cells by CB204-specific CTL clone: able to lyse T2 cells loaded with CB204
HLA-A2
  HLA-A2 stabilization relative to HIV: stabilizes HLA-A2 to a higher degree than HIV
[1]
  cancer patients with spontaneous T-cell responses: 73%

## ILKEPVHGV [HIV-1 pol476–484, reference compound]
T2 cells
  lysis of peptide-loaded T2 cells by CB204-specific CTL clone: not T2 cells loaded with an irrelevant HIV peptide
